# Experimental data: article PMC11319731 (Nature Communications, 2024)
# How the values were obtained:
# [1] = molecular target: PD-L1 in HCT116 cells (Homo sapiens, UniProt Q9NZQ7); assay: Immunofluorescence; format: cell-based; conditions: HCT116, incubation for 10 h, LSCM
# How it was run: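 HCT116 colon cancer cells were exposed to test peptide carrying an N-terminal Arg6 cell-penetrating hexamer, or to an Arg6-tagged random-sequence control peptide. PD-L1 was labelled with red dye and HSC70 or LAMP2 with green dye, and cells were imaged by laser scanning confocal microscopy (10 h incubation stated for the HSC70 pairing). Intensity profiles were plotted along a line, with colocalization given as Pearson's R.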
# [2] = tested on: PD-L2, B7H3 (CD276), B7H4, Vista; assay: Western blot of other PD-L1 family proteins in HCT116; format: cell-based; conditions: 5μM Arg6-MPHP, HCT116, WB
# Sequence of PD-L1 in HCT116 cells (Q9NZQ7 19-290): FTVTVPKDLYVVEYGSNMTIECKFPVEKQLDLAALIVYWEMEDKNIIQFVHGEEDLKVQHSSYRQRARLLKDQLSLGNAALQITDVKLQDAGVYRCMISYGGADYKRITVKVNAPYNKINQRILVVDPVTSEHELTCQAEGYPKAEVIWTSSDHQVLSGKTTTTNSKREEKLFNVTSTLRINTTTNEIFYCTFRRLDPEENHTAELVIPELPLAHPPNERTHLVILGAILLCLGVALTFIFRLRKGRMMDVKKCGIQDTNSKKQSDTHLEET
structure (smiles),measurement,setting,value
C[C@H](O)[C@@H](NC(=O)[C@H]1CCCN1C(=O)[C@@H](CCCCN)NC(=O)[C@@H](CO)NC(=O)[C@@H](Cc1ccc(O)cc1)NC(=O)[C@@H](CC(N)=O)NC(=O)CCOCCOCCOCCNC(=O)[C@H](CCC(N)=O)NC(=O)[C@H](CCCNC(=N)N)NC(=O)[C@H](Cc1ccccc1)NC(=O)[C@H](CCC(=O)O)NC(=O)[C@H](CCCCN)NC(=O)[C@H](CS)NC(=O)[C@H](CCCNC(=N)N)NC(=O)[C@H](CCCNC(=N)N)NC(=O)[C@H](CCCNC(=N)N)NC(=O)[C@H](CCCNC(=N)N)NC(=O)[C@H](CCCNC(=N)N)NC(=O)[C@@H](N)CCCNC(=N)N)C(=O)N[C@H](CC(=O)O)C(=O)N[C@H](CCCNC(=N)N)C(=O)N[C@H](CCC(N)=O)C(=O)N[C@H](Cc1ccc(O)cc1)C(=O)N[C@H](Cc1c[nH]cn1)C(=O)N[C@H](Cc1ccccc1)C(=O)O [Arg6-MPHP],colocalization of PD-L1 and HSC70,[1],conspicuous colocalization
same,"impact on other PD-L1 family proteins (PD-L2, B7H3 (CD276), B7H4, Vista)",[2],negligible
